Experimental data: ChEMBL document CHEMBL3392986, “Hydroxamic acids block replication of hepatitis C virus” (J Med Chem, 2015)
Activity calls are given as the source filed them. The rule behind the calls is not given here.

Key:
[1] = Cytotoxicity against human HuH7 cells assessed as inhibition of cell viability after 3 days by CellTiter 96 assay
Hepatitis C virus [2] = test: Antiviral activity against HCV genotype 1b infected in human Huh7 cells after 3 days by luciferase reporter gene assay; type: functional, cell-based, Hepacivirus hominis; settings: Huh-7, 72 h
[3] = Therapeutic index, ratio of CC50 for human HuH7 cells to EC50 for HCV genotype 1b infected in human Huh7 cells; settings: HuH7 cells
Hepatitis C virus [4] = test: Antiviral activity against HCV genotype 1b infected in human Huh7 cells assessed as reduction in viral RNA level at 0.5 uM after 3 days by RT-qPCR; type: functional, Hepacivirus hominis, Huh-7; parameters: scale not given: the % may be the effect or the level left; settings: in the assay text read “2 uM” for “0.5 uM”
Summary of the method: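 Replicon-bearing Huh7 cells, 6 X 10^3 per well, exposed to compound in DMSO or DMSO alone for three days at 37 °C/5% CO2. Replicon RNA quantified by TaqMan Cells-to-CT RT-qPCR with NS5B primers/probe, using GAPDH in parallel wells as reference. Level relative to DMSO-treated cells calculated as 2-∆∆CT. Triplicate wells.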

[5] = biological target: Histone deacetylase 1 (Homo sapiens) (UniProt Q13547); test: Inhibition of full length C-terminal GST-tagged human HDAC1 expressed in baculovirus expression system assessed as inhibition of fluorophore 7-amino-4-methylcoumarin release by fluorescence assay
[6] = biological target: Histone deacetylase 2 (Homo sapiens) (UniProt Q92769); test: Inhibition of full length C-terminal His-tagged human HDAC2 expressed in baculovirus expression system assessed as inhibition of fluorophore 7-amino-4-methylcoumarin release by fluorescence assay
[7] = biological target: Histone deacetylase 3 (Homo sapiens) (UniProt O15379); test: Inhibition of full length C-terminal His-tagged human HDAC3 expressed in baculovirus expression system assessed as inhibition of fluorophore 7-amino-4-methylcoumarin release by fluorescence assay
[8] = biological target: T1, Protein deacetylase HDAC6 (Homo sapiens) (UniProt Q9UBN7); test: Inhibition of full length N-terminal GST-tagged human HDAC6 expressed in baculovirus expression system assessed as inhibition of fluorophore 7-amino-4-methylcoumarin release by fluorescence assay
T1 sequence (whole entry): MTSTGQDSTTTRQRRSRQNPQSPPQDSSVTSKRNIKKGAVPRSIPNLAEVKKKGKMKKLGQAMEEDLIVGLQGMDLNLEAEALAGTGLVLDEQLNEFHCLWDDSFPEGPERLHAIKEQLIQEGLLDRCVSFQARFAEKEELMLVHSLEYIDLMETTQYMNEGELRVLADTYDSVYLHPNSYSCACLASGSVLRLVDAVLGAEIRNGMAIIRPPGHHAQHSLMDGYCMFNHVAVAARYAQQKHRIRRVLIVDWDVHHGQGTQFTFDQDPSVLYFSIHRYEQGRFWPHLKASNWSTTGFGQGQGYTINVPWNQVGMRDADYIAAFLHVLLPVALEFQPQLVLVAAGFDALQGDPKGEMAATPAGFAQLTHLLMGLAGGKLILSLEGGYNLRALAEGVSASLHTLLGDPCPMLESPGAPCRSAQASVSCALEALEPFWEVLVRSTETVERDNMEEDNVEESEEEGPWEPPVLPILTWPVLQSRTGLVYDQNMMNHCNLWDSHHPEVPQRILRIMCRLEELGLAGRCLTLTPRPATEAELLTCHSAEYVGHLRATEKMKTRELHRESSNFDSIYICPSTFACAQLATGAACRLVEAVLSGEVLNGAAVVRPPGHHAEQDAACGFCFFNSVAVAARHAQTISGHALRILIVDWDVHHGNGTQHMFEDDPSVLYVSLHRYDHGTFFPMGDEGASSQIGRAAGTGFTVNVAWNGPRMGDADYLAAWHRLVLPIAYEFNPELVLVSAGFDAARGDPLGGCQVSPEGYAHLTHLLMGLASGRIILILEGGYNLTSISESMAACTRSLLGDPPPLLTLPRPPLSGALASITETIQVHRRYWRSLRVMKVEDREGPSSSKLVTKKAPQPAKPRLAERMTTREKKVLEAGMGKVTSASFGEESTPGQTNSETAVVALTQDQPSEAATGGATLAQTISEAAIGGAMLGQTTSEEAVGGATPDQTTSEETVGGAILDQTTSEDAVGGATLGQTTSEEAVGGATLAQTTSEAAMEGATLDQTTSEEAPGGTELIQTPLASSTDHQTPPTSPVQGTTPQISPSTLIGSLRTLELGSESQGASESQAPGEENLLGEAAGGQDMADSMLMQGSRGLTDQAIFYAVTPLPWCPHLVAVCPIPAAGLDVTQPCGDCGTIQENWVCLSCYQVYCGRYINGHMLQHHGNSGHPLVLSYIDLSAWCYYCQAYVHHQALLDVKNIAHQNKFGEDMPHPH

[9] = biological target: T2, Histone deacetylase 7 (Homo sapiens) (UniProt Q8WUI4); test: Inhibition of full length N-terminal GST-tagged human HDAC7 (amino acids 518 to end) expressed in baculovirus expression system assessed as inhibition of fluorophore 7-amino-4-methylcoumarin release by fluorescence assay
T2 sequence (whole entry): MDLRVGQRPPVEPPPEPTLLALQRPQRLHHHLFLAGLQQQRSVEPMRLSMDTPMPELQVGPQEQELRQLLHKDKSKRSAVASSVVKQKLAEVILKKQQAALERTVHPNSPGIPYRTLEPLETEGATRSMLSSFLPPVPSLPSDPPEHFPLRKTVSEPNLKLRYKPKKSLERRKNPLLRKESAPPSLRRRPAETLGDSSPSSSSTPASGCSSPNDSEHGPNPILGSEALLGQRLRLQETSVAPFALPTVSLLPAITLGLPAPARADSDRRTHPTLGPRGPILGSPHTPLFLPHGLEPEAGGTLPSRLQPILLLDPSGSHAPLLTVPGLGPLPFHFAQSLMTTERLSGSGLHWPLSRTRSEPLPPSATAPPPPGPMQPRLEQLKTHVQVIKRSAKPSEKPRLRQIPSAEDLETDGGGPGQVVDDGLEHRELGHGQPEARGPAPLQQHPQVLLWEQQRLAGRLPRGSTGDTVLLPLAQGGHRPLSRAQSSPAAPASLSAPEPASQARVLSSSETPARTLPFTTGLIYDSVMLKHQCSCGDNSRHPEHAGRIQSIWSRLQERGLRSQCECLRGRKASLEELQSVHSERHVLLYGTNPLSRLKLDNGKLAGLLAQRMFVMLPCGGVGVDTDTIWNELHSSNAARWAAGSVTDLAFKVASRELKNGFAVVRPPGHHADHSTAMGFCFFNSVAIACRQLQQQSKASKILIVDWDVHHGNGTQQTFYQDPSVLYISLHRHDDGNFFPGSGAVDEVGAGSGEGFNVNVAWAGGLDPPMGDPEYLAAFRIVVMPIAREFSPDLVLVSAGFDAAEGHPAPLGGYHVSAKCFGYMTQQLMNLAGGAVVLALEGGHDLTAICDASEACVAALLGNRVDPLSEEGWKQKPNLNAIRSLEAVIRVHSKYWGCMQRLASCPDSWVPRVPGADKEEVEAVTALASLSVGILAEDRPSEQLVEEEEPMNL

[10] = biological target: Matrix metalloproteinase-9 (Homo sapiens) (UniProt P14780); test: Inhibition of human recombinant MMP9 catalytic domain (107 to 449 aa) expressed in Escherichia coli
Matrix metalloproteinase-9 (Homo sapiens), sequence (P14780 whole entry, the tested form may be a part): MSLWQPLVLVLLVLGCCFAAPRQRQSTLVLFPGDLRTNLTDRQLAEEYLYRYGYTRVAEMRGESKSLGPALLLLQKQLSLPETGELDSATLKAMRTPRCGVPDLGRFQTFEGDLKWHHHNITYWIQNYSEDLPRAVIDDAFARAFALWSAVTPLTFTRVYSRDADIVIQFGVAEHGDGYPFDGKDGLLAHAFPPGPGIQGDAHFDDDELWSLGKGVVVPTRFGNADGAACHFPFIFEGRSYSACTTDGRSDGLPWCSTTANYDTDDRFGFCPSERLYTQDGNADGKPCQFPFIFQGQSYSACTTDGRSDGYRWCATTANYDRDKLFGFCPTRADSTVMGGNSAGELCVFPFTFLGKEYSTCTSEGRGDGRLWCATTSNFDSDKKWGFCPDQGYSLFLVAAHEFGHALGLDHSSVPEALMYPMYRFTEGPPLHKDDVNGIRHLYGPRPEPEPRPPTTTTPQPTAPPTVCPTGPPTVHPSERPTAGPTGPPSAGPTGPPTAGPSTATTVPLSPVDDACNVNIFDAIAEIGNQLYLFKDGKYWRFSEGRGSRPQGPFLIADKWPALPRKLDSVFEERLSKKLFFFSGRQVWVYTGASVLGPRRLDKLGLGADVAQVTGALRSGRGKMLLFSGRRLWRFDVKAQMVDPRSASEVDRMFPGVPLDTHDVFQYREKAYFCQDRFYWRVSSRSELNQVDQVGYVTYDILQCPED

Histone deacetylase 1 (Homo sapiens), sequence (Q13547 whole entry): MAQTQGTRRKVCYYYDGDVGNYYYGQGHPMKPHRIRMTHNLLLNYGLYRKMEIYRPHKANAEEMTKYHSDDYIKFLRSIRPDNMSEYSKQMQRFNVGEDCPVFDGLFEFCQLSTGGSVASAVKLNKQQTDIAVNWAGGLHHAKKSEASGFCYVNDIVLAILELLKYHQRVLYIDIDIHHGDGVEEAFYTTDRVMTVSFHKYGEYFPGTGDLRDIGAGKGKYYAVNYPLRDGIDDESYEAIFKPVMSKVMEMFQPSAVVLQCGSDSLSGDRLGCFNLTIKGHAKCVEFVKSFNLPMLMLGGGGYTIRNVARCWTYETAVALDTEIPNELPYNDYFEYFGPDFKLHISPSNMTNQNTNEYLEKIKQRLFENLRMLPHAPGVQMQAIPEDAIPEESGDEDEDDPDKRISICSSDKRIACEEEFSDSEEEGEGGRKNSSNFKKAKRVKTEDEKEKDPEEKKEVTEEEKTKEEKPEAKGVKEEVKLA
Histone deacetylase 3 (Homo sapiens), sequence (O15379 whole entry): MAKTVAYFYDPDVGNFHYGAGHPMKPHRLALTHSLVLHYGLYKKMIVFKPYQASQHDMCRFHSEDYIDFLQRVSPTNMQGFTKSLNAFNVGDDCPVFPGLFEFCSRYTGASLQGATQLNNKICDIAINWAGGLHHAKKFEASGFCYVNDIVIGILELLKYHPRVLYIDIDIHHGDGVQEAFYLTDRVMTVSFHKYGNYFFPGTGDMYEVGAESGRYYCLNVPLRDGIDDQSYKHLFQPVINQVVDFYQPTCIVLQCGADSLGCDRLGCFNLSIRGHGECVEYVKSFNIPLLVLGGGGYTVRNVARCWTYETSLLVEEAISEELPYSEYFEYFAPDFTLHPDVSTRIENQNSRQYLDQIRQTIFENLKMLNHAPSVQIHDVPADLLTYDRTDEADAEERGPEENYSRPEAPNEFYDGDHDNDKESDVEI
Histone deacetylase 2 (Homo sapiens), sequence (Q92769 whole entry): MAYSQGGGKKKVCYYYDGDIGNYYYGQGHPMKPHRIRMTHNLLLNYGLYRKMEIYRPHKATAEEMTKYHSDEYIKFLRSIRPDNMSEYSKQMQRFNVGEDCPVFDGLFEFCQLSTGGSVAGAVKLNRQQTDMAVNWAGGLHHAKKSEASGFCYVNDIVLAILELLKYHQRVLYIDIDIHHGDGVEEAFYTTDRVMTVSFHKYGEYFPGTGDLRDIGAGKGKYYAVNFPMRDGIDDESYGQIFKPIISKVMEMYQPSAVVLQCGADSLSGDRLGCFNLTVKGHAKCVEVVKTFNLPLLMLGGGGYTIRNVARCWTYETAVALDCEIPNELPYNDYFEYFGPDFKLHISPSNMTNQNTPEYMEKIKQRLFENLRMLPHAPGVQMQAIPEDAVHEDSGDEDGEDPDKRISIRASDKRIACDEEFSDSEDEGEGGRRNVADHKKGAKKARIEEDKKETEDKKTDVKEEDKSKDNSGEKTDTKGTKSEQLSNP

Which results are given for `O=C(NO)c1sc2ccccc2c1S(=O)(=O)c1ccccc1`?
CC50 at 72 h [1]: 57 µM; EC50 (Hepatitis C virus [2]): 0.61 µM; selectivity ratio [3]: 93; Activity (Hepatitis C virus [4]): 75%; inhibition [5]: inactive; inhibition [6]: inactive; inhibition [7]: inactive; inhibition [8]: inactive; inhibition [9]: inactive; inhibition [10]: Active
